Source: PubChem (Broad Institute)
Sampled rows, rich in hits. Any-hit rate of the full collection: about 5.8%.
GASC1 inh: inhibitors of human demethylase GASC-1 KDM4C; inhibition, % at 12.5 µM; GST-KDM4C 2-372, H3K9me3 peptide, LANCE TR-FRET; 96,000 tested, 0.15% active; Q9H3R0;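 active means mean replicate inhibition above about 25%, with at least 55% of replicates also reaching it, limit read from the data, passing the limit was not always enough; inconclusive means only one of those two conditions met; inactive means neither condition met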
Target sequence (Q9H3R0 2-372 limits assumed): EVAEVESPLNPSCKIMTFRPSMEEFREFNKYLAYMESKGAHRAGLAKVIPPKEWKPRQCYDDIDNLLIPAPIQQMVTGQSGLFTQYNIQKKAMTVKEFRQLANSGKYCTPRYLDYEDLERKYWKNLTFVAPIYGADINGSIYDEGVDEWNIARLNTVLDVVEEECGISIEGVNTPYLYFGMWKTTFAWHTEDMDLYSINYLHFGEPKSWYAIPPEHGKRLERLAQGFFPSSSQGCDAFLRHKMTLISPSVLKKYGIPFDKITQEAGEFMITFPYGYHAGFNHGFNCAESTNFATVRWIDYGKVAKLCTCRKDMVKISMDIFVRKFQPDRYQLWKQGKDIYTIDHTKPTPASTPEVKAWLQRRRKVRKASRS
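reagent = H3K9me3 peptide substrate, Fe(II), 2-oxoglutarate | system = GST-tagged GASC-1 (JMJD2C) catalytic fragment, aa 2-372 | amount = enzyme final amount 10 nM | read-out = Fall in 671/618 emission ratio as inhibition | medium = HEPES buffer, pH 7.5, plus ascorbate | schedule = 30 min reaction, 60 min detection, RT | measured by = LANCE TR-FRET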
Pf Dd2 inh: inhibitors of Plasmodium falciparum Dd2 growth; P. falciparum Dd2 growth, SYBR Green, 72 h; hits give low values; activity change, % at 10 µM; 94,000 tested, 2.3% active; AID 1159554; in the data active means activity change below about -80%; inconclusive means no clear call, values can overlap the other calls
Tcruzi prolif: inhibitors of T. cruzi proliferation; inhibition, % at 8.34 µM; AID 624255; T. cruzi beta-gal in NIH3T3, GalScreen luminescence, 90 h; 77,000 tested, 5.9% active;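 active means mean inhibition above about 93%, with at least 55% of replicates each passing it, limit read from the data, passing the limit was not always enough; inconclusive means only one of those two conditions holds; inactive means neither condition holds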
IDH1 mut inh: inhibitors of human IDH1 R132H; O75874; IDH1 R132H reductase, diaphorase/resazurin fluorescence, 60 min; inhibition, % at 10 µM; 70,000 tested, 0.18% active; AID 624101; in the data active means inhibition above about 34%; inconclusive means no clear call, values can overlap the other calls; inactive means below about 11%;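 further: 0% = DMSO and 100% = no enzyme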
Starred values were filed as active, the others as inactive; ? = inconclusive; · = no result shown; ! = repeats disagree.

SMILES	GASC1 inh	Pf Dd2 inh	Tcruzi prolif	IDH1 mut inh
COc1ccc(NC(=O)N2CC(=O)N3[C@@H](CO)[C@H](c4ccc(C#CCC5CCCC5)cc4)[C@@H]3C2)cc1	-3	-90*	·	·
N#C[C@H]1[C@@H](c2ccc(C#Cc3ccccc3F)cc2)[C@@H](CO)N1C(=O)C1CCCCC1	-5	-93*	91	0
Cc1ccc(S(=O)(=O)N(C)C[C@H]2OCCCC[C@H](C)Oc3ccc(NC(=O)NC4CCCCC4)cc3C(=O)N([C@@H](C)CO)C[C@H]2C)cc1	-1	-86*	25	·
C[C@H]1CN([C@@H](C)CO)C(=O)Cc2cc(NC(=O)CCCCCC(=O)Nc3ccccc3N)ccc2O[C@H]1CN(C)Cc1ccc(Oc2ccccc2)cc1	-2	-85*	11	·
Cc1noc(C)c1S(=O)(=O)N(C)C[C@H]1OCCCC[C@@H](C)Oc2ccc(NC(=O)Nc3ccc(C(F)(F)F)cc3)cc2C(=O)N([C@@H](C)CO)C[C@H]1C	0	-71	97*	·
Cc1noc(C)c1S(=O)(=O)N(C)C[C@H]1OCCCC[C@H](C)Oc2ccc(NC(=O)Nc3ccccc3)cc2C(=O)N([C@H](C)CO)C[C@@H]1C	-2	-4	·	·
COc1ccccc1C#Cc1ccc2c(c1)[C@@H]1NCC[C@@H]1[C@H](CO)N2	0	-90*	·	·
C[C@H](CO)N1C[C@H](C)[C@H](CN(C)Cc2ccc(C(=O)Nc3ccccc3N)cc2)OCCCC[C@H](C)Oc2ccc(NC(=O)C3CCCCC3)cc2C1=O	-2	-92*	·	3
C/C=C/c1ccccc1[C@H]1[C@@H](C#N)N(C(=O)NC2CCCC2)[C@H]1CO	0	-82*	·	·
COc1ccc(S(=O)(=O)N(C)C[C@@H]2OCCCC[C@@H](C)Oc3ccc(NS(=O)(=O)c4ccc(C)cc4)cc3C(=O)N([C@@H](C)CO)C[C@H]2C)cc1	0	-43	102*	·
COc1ccc(C#Cc2ccc3c(c2)[C@@H]2[C@@H](CCN2C(=O)C2CC2)[C@H](CO)N3)cc1	-2	-89*	·	·
CN(C)C(=O)C[C@H]1C[C@@H]2c3cc(N(C)C)ccc3O[C@@H]2[C@@H](CO)O1	33*	0	-11	-13
COc1ccc(NC(=O)N2CCC3(CC2)CN(C(=O)CN2CCOCC2)[C@H](CO)c2[nH]c4cc(OC)ccc4c23)cc1	1	-68	·	·
CN(C)CCCC[C@@H]1NC(=O)[C@H]2C[C@@H](C(=O)NCc3ccc(F)cc3)[C@@H](c3ccc(O)cc3)N2C1=O	·	·	·	42*
C[C@@H]1CCCCO[C@@H](CN(C)Cc2ccc3c(c2)OCO3)[C@H](C)CN([C@H](C)CO)C(=O)c2cc(NC(=O)Nc3cccc4ccccc34)ccc2O1	-6	-91*	45	1
COc1ccc2c3c(n(C)c2c1)[C@@H](CO)N(C(=O)c1cccnc1)CC31CN(S(C)(=O)=O)C1	-1	12	·	·
CCc1nc(N2[C@H](C#N)[C@H](c3ccccc3-c3ccccc3C)[C@H]2CO)sc1C	-1	-23	·	·
Cc1noc(C)c1NC(=O)N(C)C[C@@H]1OCCCC[C@@H](C)Oc2ccc(NS(=O)(=O)c3ccc(Cl)cc3)cc2C(=O)N([C@H](C)CO)C[C@H]1C	0	-43	-39	·
CO[C@@H]1CN(C)C(=O)c2cc(NC(=O)Nc3cccc(Cl)c3)ccc2OC[C@@H](C)NC[C@@H]1C	0	-85*	-5	0
Cc1noc(C)c1-c1nc(CSc2n[nH]c(=O)n2C2CC2)no1	·	·	·	0
O=C(CCN1CCCCC1)NCC[C@H]1CC[C@H](NC(=O)Cc2cccnc2)[C@H](CO)O1	75*	10	15	80*
Cc1ccc(S(=O)(=O)N(C)C[C@@H]2OCCCC[C@@H](C)Oc3ccc(NC(=O)Nc4ccc(C(F)(F)F)cc4)cc3C(=O)N([C@H](C)CO)C[C@@H]2C)cc1	0	-82*	·	·
C[C@H](CO)N1C[C@H](C)[C@H](CN(C)C(=O)C2CCCCC2)OCCCC[C@H](C)Oc2ccc(NS(=O)(=O)c3ccc(Cl)cc3)cc2C1=O	-1	4	94	·
C[C@@H]1CCCCO[C@@H](CN(C)CC2CC2)[C@H](C)CN([C@@H](C)CO)C(=O)c2cc(NC(=O)Nc3ccc(C(F)(F)F)cc3)ccc2O1	-1	-56	26	·
COc1ccc(S(=O)(=O)N(C)C[C@H]2Oc3c(NC(=O)Nc4ccccc4)cccc3C(=O)N([C@@H](C)CO)C[C@H]2C)cc1	2	-90*	47	1
SMILES	GASC1 inh	Pf Dd2 inh	Tcruzi prolif	IDH1 mut inh
N#C[C@@H]1[C@H](c2ccc(C#CC3CCCCC3)cc2)[C@H](CO)N1C(=O)Nc1ccc(F)cc1	-2	-88*	·	·
Cc1noc(C)c1S(=O)(=O)Nc1ccc2c(c1)C(=O)N([C@H](C)CO)C[C@@H](C)[C@@H](CN(C)S(=O)(=O)c1ccc(Cl)cc1)OCCCC[C@H](C)O2	-1	-88*	82	2
CCC(=O)Nc1ccc2c(c1)OC[C@@H](C)N(C(C)=O)C[C@@H](C)[C@H](OC)CN(C)C2=O	1	20	1	0
CCCN1C[C@H](C)[C@H](OC)CN(C)C(=O)c2cc(NC(=O)NC3CCCCC3)ccc2OC[C@@H]1C	2	·	-56	0
Cc1ccc(S(=O)(=O)NCC[C@@H]2CC[C@H](NC(=O)CC3CC3)[C@@H](CO)O2)cc1	39*	10	-26	23
O=C(C[C@H]1CC[C@@H]2[C@H](COC[C@H](O)CN2C(=O)Nc2ccc(Cl)c(Cl)c2)O1)NCc1ccc(F)cc1	3	2	39	·
CCC(=O)Nc1ccc2c(c1)C(=O)N(C)C[C@H](OC)[C@H](C)CN(C(=O)c1ccc(F)cc1)[C@@H](C)CO2	1	-8	-10	0
C[C@@H]1CN([C@H](C)CO)C(=O)c2cc(NC(=O)C3CCCCC3)ccc2O[C@@H]1CN(C)Cc1ccc(C(=O)Nc2ccccc2N)cc1	-1	-83*	48	·
CC(C)NC(=O)Nc1ccc2c(c1)C(=O)N([C@H](C)CO)C[C@H](C)[C@H](CN(C)S(=O)(=O)c1ccc(Cl)cc1)OCCCC[C@@H](C)O2	-1	-68	44	0
C[C@@H]1CN([C@H](C)CO)C(=O)c2cc(NC(=O)C3CCCCC3)ccc2O[C@@H](C)CCCCO[C@@H]1CN(C)S(=O)(=O)c1ccccc1	0	-82*	59	·
CCC(=O)N1CCC2(CC1)CN(Cc1cc(F)ccc1F)[C@@H](CO)c1[nH]c3cc(OC)ccc3c12	-1	-90*	·	·
COc1ccc2c3c(n(C)c2c1)[C@H](CO)N(C(=O)C1CC1)CC31CCN(C)CC1	-1	-86*	·	·
O=C(CC1CC1)N1CC(=O)N2[C@H](C1)[C@H](c1ccc(-c3ccccc3)cc1)[C@@H]2CO	-2	10	·	·
O=C(c1ccc2c(c1)OCO2)N1CC(=O)N2[C@H](CO)[C@H](c3ccc(C#Cc4ccccc4)cc3)[C@H]2C1	-3	-82*	·	·
COc1ccccc1-c1ccc2c(c1)O[C@H](CN(C)C(=O)c1ccncc1)[C@@H](C)CN([C@H](C)CO)S2(=O)=O	1	6	67	2
Cc1ccc(S(=O)(=O)N(C)C[C@@H]2OCCCC[C@@H](C)Oc3ccc(NS(=O)(=O)c4ccc(Cl)cc4)cc3C(=O)N([C@H](C)CO)C[C@@H]2C)cc1	-2	-14	74	3
CC(C)NC(=O)N1CC2(C1)[C@@H](c1ccccc1)[C@@H](CO)N2C(=O)C1CCOCC1	-1	49	·	·
